Laboratory results taken from PMC4506688 (Pharmacology Research & Perspectives, 2015).

Tests used:
[1] = biological target: CB2 (Homo sapiens, UniProt P34972); test: ACTOne cell-based cAMP assay in HEK-CNG+CB2 cells; details: HEK-CNG+CB2, control agonist
[2] = tested on: parental HEK-CNG cells; test: ACTOne cell-based cAMP assay in parental HEK-CNG cells; set-up: species or system human
[3] = biological target: CB1 (Homo sapiens, UniProt P21554); test: ACTOne cell-based cAMP assay in HEK-CNG+CB1 cells; details: HEK-CNG+CB1, control agonist
[4] = tested on: C8B4 murine microglia; test: On cell polarization assay; type: cell-based; details: 1 μg/mL LPS, ligand at EC50 added 1 h after LPS, 24 h
Method in brief: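 C8B4 microglia were seeded at 20,000 cells/well in DMEM with 10% FBS, then switched to 1% FBS the next day. On day 3, LPS was added (final 1 μg/mL), followed 1 h later by the test compound in LPS-containing medium. After 24 h, cells were given anti-CD16/32 or anti-CD206 antibody (2 μg/mL, 2 h), then a SULFO-TAG secondary (2 h). The electrochemiluminescence read-out was normalized to LPS control and analyzed by ANOVA.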

[5] = reported; ref Wohnsland and Faller [2001]; cited from earlier work

Chain of CB1 (P21554 whole entry): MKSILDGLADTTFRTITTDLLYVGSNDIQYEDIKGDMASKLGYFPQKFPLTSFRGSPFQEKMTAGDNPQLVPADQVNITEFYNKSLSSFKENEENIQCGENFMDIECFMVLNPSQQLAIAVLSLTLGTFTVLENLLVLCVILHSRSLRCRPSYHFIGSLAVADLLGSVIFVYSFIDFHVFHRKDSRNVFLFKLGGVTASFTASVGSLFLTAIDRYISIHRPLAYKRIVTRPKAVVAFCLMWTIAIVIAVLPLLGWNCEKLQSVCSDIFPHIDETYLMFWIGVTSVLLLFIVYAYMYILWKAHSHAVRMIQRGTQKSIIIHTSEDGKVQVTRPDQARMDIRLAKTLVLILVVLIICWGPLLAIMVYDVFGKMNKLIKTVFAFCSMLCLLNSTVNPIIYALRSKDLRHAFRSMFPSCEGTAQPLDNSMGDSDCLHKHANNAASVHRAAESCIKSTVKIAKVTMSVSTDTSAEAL
Chain of CB2 (P34972 whole entry): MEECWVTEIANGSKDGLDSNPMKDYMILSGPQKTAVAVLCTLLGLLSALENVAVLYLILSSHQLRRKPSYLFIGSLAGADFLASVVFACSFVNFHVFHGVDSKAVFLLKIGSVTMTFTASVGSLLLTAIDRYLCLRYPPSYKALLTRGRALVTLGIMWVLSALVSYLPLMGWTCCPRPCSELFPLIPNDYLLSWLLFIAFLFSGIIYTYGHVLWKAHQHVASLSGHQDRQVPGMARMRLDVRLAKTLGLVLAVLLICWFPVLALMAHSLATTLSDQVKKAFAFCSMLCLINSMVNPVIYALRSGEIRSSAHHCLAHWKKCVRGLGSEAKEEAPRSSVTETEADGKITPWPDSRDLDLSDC

Molecule | CD16/32 (M1 marker) expression compared to LPS control [4] | CD206 (M2 marker) expression compared to LPS control [4] | other results
CCCCCCC(C)(C)c1ccc([C@@H]2C[C@H](O)CC[C@H]2CCCO)c(O)c1 [CP 55,940, 2-[(1R,2R,5R)-5-hydroxy-2-(3-hydroxypropyl)cyclohexyl]-5-(2-methyloctan-2-yl)phenol] |  |  | Average reduction in cAMP response [1]: 90%; Change in cAMP-driven fluorescence / cAMP response [2]: no response was observed; Average reduction in cAMP response [3]: 90%
CCCCCCC(C)(C)c1cc(OC)c([C@@H]2C=C(CO)[C@@H]3C[C@H]2C3(C)C)c(OC)c1 [HU 308] | only HU 308 did so significantly (P < 0.001) | significantly decreased CD206 | 
CCCC(C)(C)c1ccc2c(c1)OC(C)(C)[C@@H]1CC=C(C)C[C@@H]21 [JWH 133] | decreased CD16/32 expression compared to LPS controls | significantly decreased CD206 | 
CN1C(C(=O)Nc2ccccn2)=C(O)c2ccccc2S1(=O)=O [piroxicam] |  |  | Absorbed in humans [5]: 90–100%
SR 144528 | also decreased CD16/32 expression in comparison to LPS control | significantly increased CD206 | 
